# Results from different studies.
# Protocols differ between the studies behind these lines.
# PIK3C3: Phosphatidylinositol 3-kinase catalytic subunit type 3 (PIK3C3, Homo sapiens, UniProt Q8NEB9)
# CA14: Carbonic anhydrase 14 (CA14, Homo sapiens, UniProt Q9ULX7)
# nupG: nupG (Escherichia coli, UniProt P0AFF4)
SMILES,target,assay,setting,measurement,value
COc1ccc2c(c1)c(CC(=O)O)c(C)n2C(=O)c1ccc(Cl)cc1,"Peroxisome proliferator-activated receptor gamma (Pparg, Mus musculus, UniProt P37238)","reporter gene, agonist, luciferase",,EC50,12.1 µM
CCC(=O)N1CCC(C(=O)NCC(=O)N2CCN(c3nc(-c4cnc(N)nc4C(F)F)nc(N4CCOCC4)n3)CC2)CC1,PIK3C3,"binding, competition with immobilised ligand",,Kd,0.1 µM
Oc1ccccc1F,"Iodotyrosine deiodinase (Haliscomenobacter hydrossis, UniProt F4KU78)","binding, fluorescence",,Kd,20000 µM
Cc1cc(Nc2cc3ncccc3c(N[C@@H]3C[C@H]4CC[C@@H](C3)N4CCC#N)n2)n[nH]1,"Death-associated protein kinase 3 (DAPK3, Homo sapiens, UniProt O43293)","binding, competition with immobilised ligand",,Kd,0.019 µM
C[C@]12CC[C@H](O)CC1=CC[C@@H]1[C@@H]2CC[C@]2(C)C(c3cccnc3)=CC[C@@H]12,"Estrogen receptor (ESR1, Homo sapiens, UniProt P03372, Y537C)","ligand displacement in cells, radioligand",,Ki,0.25 µM
Nc1ccnc2ccccc12,"Alpha-2C adrenergic receptor (ADRA2C, Homo sapiens, UniProt P18825)","ligand displacement, radioligand",cell membranes,Ki,81.3 µM
On1ccccc1=S,CA14,"enzyme activity, inhibitor, stopped-flow",,Ki,7.1 µM
N[C@H]1C[C@@H](C(=O)O)CC1=C(C(F)(F)F)C(F)(F)F,"Ornithine aminotransferase, mitochondrial (OAT, Homo sapiens, UniProt P04181)","binding, stopped-flow",,Kd,3000 µM
Cc1cn([C@H]2C[C@H](O)[C@@H](CO)O2)c(=O)[nH]c1=O,nupG,"binding, ITC",,Kd,162 µM
OC[C@H]1OC(O)[C@H](O)[C@@H](O)[C@@H]1O (some centres unmarked),"Hexokinase-1 (Homo sapiens, UniProt P19367)","binding, MST",,Kd,158 µM
CCC(=O)N1CCC(C(=O)N(C)CC(=O)N2CCN(c3nc(-c4cnc(N)nc4C(F)F)nc(N4CCOCC4)n3)CC2)CC1,PIK3C3,"binding, competition with immobilised ligand",,Kd,0.405 µM
CCC(S)C(C)CO (centres unmarked),"OR2M3 (Homo sapiens, UniProt Q8NG83)","cAMP, agonist, luciferase",,EC50,1.4 µM
Cc1occc(=S)c1O,CA14,"enzyme activity, inhibitor, stopped-flow",,Ki,6.7 µM
CN1CCN(c2ccc(Nc3ncc4cc(C#N)c(=O)n(C5CCCC5)c4n3)cc2)CC1,"Calcium/calmodulin-dependent protein kinase type II subunit beta (CAMK2B, Homo sapiens, UniProt Q13554)","enzyme activity, inhibitor",,IC50,> 10 µM
C[C@H]1Oc2cc(cnc2N)-c2c(nn(C)c2C#N)CN(C)C(=O)c2ccc(F)cc21,"Mitogen-activated protein kinase kinase kinase 13 (MAP3K13, Homo sapiens, UniProt O43283)",cell-free assay,lysate,Ki,0.0327 µM
CCCC[C@H](NC(=O)[C@H](C)c1c(C)[nH]c2ccc(O)cc12)c1ncc(-c2cc3ccccc3nc2OC)[nH]1,"Prostaglandin E2 receptor EP3 subtype (PTGER3, Homo sapiens, UniProt P43115)",cell-free assay,,Ki,5.32 µM
CCOCc1nc(O)c(-c2nnc(Cc3ccc(Cl)cn3)o2)c(O)c1-c1c(OC)cccc1OC,"Apelin receptor (APLNR, Homo sapiens, UniProt P35414)","cell-free assay, radioligand",,Kd,0.00015 µM
ON=Cc1ccc(-c2ccc(O)c(F)c2)c(Cl)c1O,"Estrogen receptor (ESR1, Homo sapiens, UniProt P03372)","reporter gene, agonist, luciferase",,EC50,1.63 µM
Nc1nc2c(ncn2[C@@H]2O[C@H](CO)[C@@H](O)[C@H]2O)c(=O)[nH]1,nupG,"binding, ITC",,Kd,46.7 µM
CCOC(=O)[C@@]12C[C@@H]1[C@@H](n1ccc3c(NC)nc(C#Cc4ccccc4)nc31)[C@H](O)[C@@H]2O,"Nociceptin receptor (OPRL1, Homo sapiens, UniProt P41146)","ligand displacement, radioligand",,Ki,> 10 µM
